{
  "source": "ChEMBL document CHEMBL1133633",
  "about": "“Anti-Helicobacter pylori agents. 4. 2-(Substituted guanidino)-4-phenylthiazoles and some structurally rigid derivatives” (2000)",
  "key": {"Rattus norvegicus [1]": {"test_system": "Rattus norvegicus", "assay": "Inhibition of histamine stimulated gastric acid secretion in lumen perfused stomach of anesthetized rats (1 mg/kg iv)", "type": "functional", "summary_of_the_method": "(§1)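 Male Sprague-Dawley rats (~250 g), fasted 24 h, anesthetized with urethane 1.25 g/kg ip. The opened stomach was lumen-perfused with saline, and the perfusate was titrated with 25 mM NaOH by autotitrator. Inhibition of histamine-stimulated acid output was measured after 1 mg/kg iv dosing; n = 2.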"}, "Cavia porcellus [2]": {"species_on_record": "Cavia porcellus", "assay": "Inhibition of histamine stimulated chronotropic response in isolated guinea pig right atrium (1*10e-6 g/mL)", "type": "functional, Cardiac atrium", "summary_of_the_method": "(§2)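 Guinea pig right atrial strip, under 0.3-0.6 g initial tension in Tyrode solution at 30 °C, gassed with 95% O₂-5% CO₂; beating rate recorded by transducer. Histamine hydrochloride (1 × 10^-6 g/mL) raised rate. Test compound (1 × 10^-6 g/mL) was added 30 min after histamine washout. Percent inhibition compares histamine-induced rate increases before and 30 min after dosing.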"}, "Helicobacter pylori [3]": {"test_system": "Helicobacter pylori", "assay": "The lowest drug concentration that inhibited macroscopic colonial growth against Helicobacter pylori; value ranges from 0.39-0.78", "type": "functional", "summary_of_the_method": "(§3)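 Agar dilution. Strains were precultured 3 days at 37 °C on Brucella agar with 3% horse serum and 2% starch, then suspended in buffered saline to McFarland No. 1. A 10²-fold dilution was spotted by multipoint replicator onto Brucella agar with 7% lysed horse blood carrying serial 2-fold drug dilutions. Plates were incubated 3 days at 37 °C under 10% CO₂. MIC is the lowest concentration preventing macroscopic colonial growth. Mean and range come from 10 strains: 8001, 8003, 8004, 8007, 8008, 8009, 8011, 9005, FP1530 and FP1532.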"}, "Bacteroides fragilis": {"test_system": "Bacteroides fragilis", "assay": "Antimicrobial activity was measured against Bacteroides fragilis organism.", "type": "functional"}, "Helicobacter pylori [4]": {"test_system": "Helicobacter pylori", "assay": "Antimicrobial activity was measured against Helicobacter pylori organism. Value ranges from (0.2-0.39)", "type": "functional", "summary_of_the_method": "as §3"}, "Clostridioides difficile": {"test_system": "Clostridioides difficile", "assay": "Antimicrobial activity was measured against Clostridium difficile organism.", "type": "functional"}, "Campylobacter jejuni": {"test_system": "Campylobacter jejuni", "assay": "Antimicrobial activity was measured against Campylobacter jejuni organism.", "type": "functional"}, "Clostridium perfringens": {"test_system": "Clostridium perfringens", "assay": "Antimicrobial activity was measured against Clostridium perfringens organism", "type": "functional"}, "Neisseria gonorrhoeae": {"test_system": "Neisseria gonorrhoeae", "assay": "Antimicrobial activity was measured against Neisseria gonorrhoeae organism", "type": "functional"}, "Helicobacter pylori [5]": {"test_system": "Helicobacter pylori", "assay": "The lowest drug concentration that inhibited macroscopic colonial growth against Helicobacter pylori; value ranges from 0.2-0.39", "type": "functional", "summary_of_the_method": "as §3"}, "Neisseria meningitidis": {"test_system": "Neisseria meningitidis", "assay": "Antimicrobial activity was measured against Neisseria meningitidis organism.", "type": "functional"}, "Helicobacter pylori [6]": {"test_system": "Helicobacter pylori", "assay": "The lowest drug concentration that inhibited macroscopic colonial growth against Helicobacter pylori; value ranges from 3.13-50", "type": "functional", "summary_of_the_method": "as §3"}, "Cavia porcellus [7]": {"species_on_record": "Cavia porcellus", "assay": "Inhibition of histamine stimulated chronotropic response in isolated guinea pig right atrium", "type": "functional, Cardiac atrium", "summary_of_the_method": "as §2"}, "Rattus norvegicus [8]": {"test_system": "Rattus norvegicus", "assay": "Inhibition of histamine stimulated gastric acid secretion in lumen perfused stomach of anesthetized rats", "type": "functional", "summary_of_the_method": "as §1"}, "Helicobacter pylori [9]": {"test_system": "Helicobacter pylori", "assay": "Determined the lowest drug concentration that inhibited macroscopic colonial growth against Helicobacter pylori.", "type": "functional", "summary_of_the_method": "as §3"}, "Helicobacter pylori [10]": {"test_system": "Helicobacter pylori", "assay": "The lowest drug concentration that inhibited macroscopic colonial growth against Helicobacter pylori; value ranges from 12.5-50", "type": "functional", "summary_of_the_method": "as §3"}, "Helicobacter pylori [11]": {"test_system": "Helicobacter pylori", "assay": "The lowest drug concentration that inhibited macroscopic colonial growth against Helicobacter pylori; Value ranges from 6.25-50", "type": "functional", "summary_of_the_method": "as §3"}, "Helicobacter pylori [12]": {"test_system": "Helicobacter pylori", "assay": "The lowest drug concentration that inhibited macroscopic colonial growth against Helicobacter pylori.", "type": "functional", "summary_of_the_method": "as §3"}, "Helicobacter pylori [13]": {"test_system": "Helicobacter pylori", "assay": "The lowest drug concentration that inhibited macroscopic colonial growth against Helicobacter pylori; value ranges from 0.2-0.78", "type": "functional", "summary_of_the_method": "as §3"}, "Helicobacter pylori [14]": {"test_system": "Helicobacter pylori", "assay": "The lowest drug concentration that inhibited macroscopic colonial growth against Helicobacter pylori; value ranges from 6.25-25", "type": "functional", "summary_of_the_method": "as §3"}, "Helicobacter pylori [15]": {"test_system": "Helicobacter pylori", "assay": "The lowest drug concentration that inhibited macroscopic colonial growth against Helicobacter pylori; Value ranges from 0.1-0.39", "type": "functional", "summary_of_the_method": "as §3"}, "Helicobacter pylori [16]": {"test_system": "Helicobacter pylori", "assay": "The lowest drug concentration that inhibited macroscopic colonial growth against Helicobacter pylori; value ranges from 0.39-1.56", "type": "functional", "summary_of_the_method": "as §3"}, "Helicobacter pylori [17]": {"test_system": "Helicobacter pylori", "assay": "The lowest drug concentration that inhibited macroscopic colonial growth against Helicobacter pylori; value ranges from 0.0125-0.1", "type": "functional", "summary_of_the_method": "as §3"}, "Helicobacter pylori [18]": {"test_system": "Helicobacter pylori", "assay": "The lowest drug concentration that inhibited macroscopic colonial growth against Helicobacter pylori; value ranges from 0.00625-0.05", "type": "functional", "summary_of_the_method": "as §3"}, "Helicobacter pylori [19]": {"test_system": "Helicobacter pylori", "assay": "The lowest drug concentration that inhibited macroscopic colonial growth against Helicobacter pylori; value ranges from 0.78-6.25", "type": "functional", "summary_of_the_method": "as §3"}, "Helicobacter pylori [20]": {"test_system": "Helicobacter pylori", "assay": "The lowest drug concentration that inhibited macroscopic colonial growth against Helicobacter pylori; value ranges from 12.5-100", "type": "functional", "summary_of_the_method": "as §3"}},
  "data": [
    {"smiles": "CC(=O)NCc1cccc(-c2csc(NC(=N)NCCOc3ccccc3)n2)c1", "values": [
      {"measurement": "Inhibition", "setting": "Rattus norvegicus [1]", "result": 18, "unit": "%"},
      {"measurement": "Inhibition", "setting": "Cavia porcellus [2]", "result": 52, "unit": "%"},
      {"measurement": "MIC", "setting": "Helicobacter pylori [3]", "result": 0.49, "unit": "µg/mL"}
    ]},
    {"smiles": "COCC/N=C(\\N)Nc1nc(-c2cccc(CNC(C)=O)c2)cs1", "values": [
      {"measurement": "MIC", "setting": "Bacteroides fragilis", "result": "> 100", "unit": "µg/mL"},
      {"measurement": "MIC", "setting": "Helicobacter pylori [4]", "result": 0.32, "unit": "µg/mL"},
      {"measurement": "Inhibition", "setting": "Rattus norvegicus [1]", "result": 87, "unit": "%"},
      {"measurement": "MIC", "setting": "Clostridioides difficile", "result": "> 100", "unit": "µg/mL"},
      {"measurement": "MIC", "setting": "Campylobacter jejuni", "result": "> 100", "unit": "µg/mL"},
      {"measurement": "MIC", "setting": "Clostridium perfringens", "result": "> 100", "unit": "µg/mL"},
      {"measurement": "MIC", "setting": "Neisseria gonorrhoeae", "result": "> 100", "unit": "µg/mL"},
      {"measurement": "MIC", "setting": "Helicobacter pylori [5]", "result": 0.32, "unit": "µg/mL"},
      {"measurement": "MIC", "setting": "Neisseria meningitidis", "result": "> 100", "unit": "µg/mL"},
      {"measurement": "Inhibition", "setting": "Cavia porcellus [2]", "result": 83, "unit": "%"}
    ]},
    {"smiles": "CC(=O)NCc1cccc(-c2csc(NC(=N)NCCNC(=O)c3ccccc3)n2)c1", "values": [
      {"measurement": "MIC", "setting": "Helicobacter pylori [6]", "result": 23, "unit": "µg/mL"}
    ]},
    {"smiles": "CNC(=C[N+](=O)[O-])NCCSCc1ccc(CN(C)C)o1", "note": "[RANITIDINE]", "values": [
      {"measurement": "Inhibition", "setting": "Cavia porcellus [7]", "result": 44, "unit": "%"},
      {"measurement": "Inhibition", "setting": "Rattus norvegicus [8]", "result": 72, "unit": "%"},
      {"measurement": "MIC", "setting": "Helicobacter pylori [9]", "result": "> 1600", "unit": "µg/mL"}
    ]},
    {"smiles": "CCO/N=C(\\N)Nc1nc(-c2cccc(CNC(C)=O)c2)cs1", "values": [
      {"measurement": "MIC", "setting": "Helicobacter pylori [10]", "result": 29, "unit": "µg/mL"}
    ]},
    {"smiles": "CC(=O)NCc1cccc(-c2csc(NC(=N)NCCO)n2)c1", "values": [
      {"measurement": "MIC", "setting": "Helicobacter pylori [11]", "result": 20, "unit": "µg/mL"}
    ]},
    {"smiles": "CC(=O)Nc1ccc2c(c1)-c1nc(N=C(N)N)sc1CS2", "values": [
      {"measurement": "MIC", "setting": "Helicobacter pylori [12]", "result": "> 100", "unit": "µg/mL"}
    ]},
    {"smiles": "COc1ccc(CC/N=C(\\N)Nc2nc(-c3cccc(CNC(C)=O)c3)cs2)cc1", "values": [
      {"measurement": "MIC", "setting": "Helicobacter pylori [13]", "result": 0.32, "unit": "µg/mL"},
      {"measurement": "Inhibition", "setting": "Rattus norvegicus [1]", "result": 10, "unit": "%"},
      {"measurement": "Inhibition", "setting": "Cavia porcellus [2]", "result": 34, "unit": "%"}
    ]},
    {"smiles": "CC(=O)NCc1cccc(-c2csc(NC(=N)NCCC#N)n2)c1", "values": [
      {"measurement": "MIC", "setting": "Helicobacter pylori [14]", "result": 19.3, "unit": "µg/mL"}
    ]},
    {"smiles": "CC(=O)NCc1ccc(-c2csc(N=C(N)N)n2)cc1", "values": [
      {"measurement": "MIC", "setting": "Helicobacter pylori [12]", "result": "> 100", "unit": "µg/mL"}
    ]},
    {"smiles": "CC(=O)Nc1ccc2c(c1)-c1nc(N=C(N)N)sc1CCO2", "values": [
      {"measurement": "MIC", "setting": "Helicobacter pylori [12]", "result": "> 100", "unit": "µg/mL"}
    ]},
    {"smiles": "C/N=C(\\N)Nc1nc(-c2cccc(CNC(C)=O)c2)cs1", "values": [
      {"measurement": "MIC", "setting": "Helicobacter pylori [12]", "result": 14.4, "unit": "µg/mL"}
    ]},
    {"smiles": "CCCC/N=C(\\N)Nc1nc(-c2cccc(CNC(C)=O)c2)cs1", "values": [
      {"measurement": "MIC", "setting": "Helicobacter pylori [15]", "result": 0.22, "unit": "µg/mL"},
      {"measurement": "Inhibition", "setting": "Cavia porcellus [7]", "result": 84, "unit": "%"},
      {"measurement": "Inhibition", "setting": "Rattus norvegicus [1]", "result": 74, "unit": "%"}
    ]},
    {"smiles": "COCCC/N=C(\\N)Nc1nc(-c2cccc(CNC(C)=O)c2)cs1", "values": [
      {"measurement": "Inhibition", "setting": "Rattus norvegicus [1]", "result": 87, "unit": "%"},
      {"measurement": "MIC", "setting": "Helicobacter pylori [16]", "result": 0.96, "unit": "µg/mL"},
      {"measurement": "Inhibition", "setting": "Cavia porcellus [2]", "result": 54, "unit": "%"}
    ]},
    {"smiles": "CC(=O)NCc1cccc(-c2csc(NC(=N)NCCc3ccccc3)n2)c1", "values": [
      {"measurement": "Inhibition", "setting": "Rattus norvegicus [1]", "result": 59, "unit": "%"},
      {"measurement": "Inhibition", "setting": "Cavia porcellus [2]", "result": 65, "unit": "%"},
      {"measurement": "MIC", "setting": "Helicobacter pylori [17]", "result": 0.037, "unit": "µg/mL"}
    ]},
    {"smiles": "CC(=O)NCc1cccc(-c2csc(NC(=N)NCc3ccccc3)n2)c1", "values": [
      {"measurement": "Inhibition", "setting": "Rattus norvegicus [1]", "result": 50, "unit": "%"},
      {"measurement": "MIC", "setting": "Helicobacter pylori [18]", "result": 0.025, "unit": "µg/mL"},
      {"measurement": "Inhibition", "setting": "Cavia porcellus [2]", "result": 77, "unit": "%"}
    ]},
    {"smiles": "CC(=O)NCc1cccc(-c2csc(NC(=N)NCCOCc3ccccc3)n2)c1", "values": [
      {"measurement": "MIC", "setting": "Helicobacter pylori [19]", "result": 2.5, "unit": "µg/mL"}
    ]},
    {"smiles": "CC(=O)NCc1cccc(-c2csc(N/C(N)=N/CCN(C)C)n2)c1", "values": [
      {"measurement": "MIC", "setting": "Helicobacter pylori [20]", "result": 57, "unit": "µg/mL"}
    ]}
  ]
}
